In ChEMBL document CHEMBL1138288, “2-phenylimidazopyridines, a new series of Golgi compounds with potent antiviral activity” (J Med Chem, 2007):
pIC50: −log10 of the molar value.

What was measured:
[1] = Inhibition of IgE production in antigen-sensitized BALB/c mouse spleen cells; assay type: functional, tissue-based
[2] = tested on: Human alphaherpesvirus 2; test: Antiviral activity against HSV2-infected Vero cells; assay type: functional, organism-based
[3] = tested on: Vaccinia virus; test: Antiviral activity against Vaccinia virus-infected Vero cells; assay type: functional, organism-based, Orthopoxvirus vaccinia
[4] = tested on: Vesicular stomatitis virus; test: Antiviral activity against VSV-infected Vero cells; assay type: functional, organism-based
[5] = tested on: California encephalitis virus; test: Antiviral activity against California encephalitis virus-infected Vero cells; assay type: functional, cell-based
[6] = tested on: San Angelo virus; test: Antiviral activity against San Angelo virus-infected Vero cells; assay type: functional, organism-based
[7] = tested on: Simian virus 40; test: Antiviral activity against SV40-infected Vero cells; assay type: functional, organism-based; settings: Betapolyomavirus macacae
Method in brief: (§1)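 Cells were seeded at about 50 000/well and infected 24 h later at MOI 0.1 or less, with drug added alongside. Once infectivity was evident, cells were washed and stained with methylene blue/carbol fuchsin in methanol for 10 min at room temperature.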

[8] = tested on: Murine hepatitis virus; test: Antiviral activity against mouse hepatitis virus-infected NCTC clone-1469 cells; assay type: functional, organism-based; settings: Murine coronavirus; method in brief: as §1
[9] = tested on: Modoc virus; test: Antiviral activity against Modoc virus-infected HeLa-H1 cells; assay type: functional, organism-based
[10] = tested on: Enterovirus; test: Antiviral activity against Rhinovirus-infected HeLa-H1 cells; assay type: functional, organism-based
[11] = California encephalitis virus, Vero

| SMILES | pIC50 ([1]; Mus musculus, BALB/c, Spleen) | pIC50 ([2]; Human alphaherpesvirus 2, Vero) | pIC50 ([3]; Orthopoxvirus vaccinia, Vero) | pIC50 [4] | pIC50 [5, 11] | pIC50 ([6]; San Angelo virus, Vero) | pIC50 [7] | pIC50 [8] | pIC50 [9] | pIC50 ([10]; Enterovirus, HeLa H1) | pIC50 [1] | pIC50 ([2]; vero) | pIC50 ([3]; vero) | pIC50 ([5]; vero) | pIC50 ([6]; vero) | pIC50 ([10]; hela-h1) |
| --- | --- | --- | --- | --- | --- | --- | --- | --- | --- | --- | --- | --- | --- | --- | --- | --- |
| CC(=O)OC1CCC(C(=O)Nc2ccc(-c3nc4cc(NC(=O)C5CCC(OC(C)=O)CC5)ccc4[nH]3)cc2)CC1 (stereo not given) | 6.00 | < 5.70 | < 5.70 | 6.00 | < 5.70 | < 5.70 | 5.82 | < 6.22 | < 6.22 | < 5.70 |  |  |  |  |  |  |
| O=C(Nc1ccc(-c2nc3cc(NC(=O)C45CC6CC(C4)C(O)C(C6)C5)ncc3[nH]2)cc1)C12CC3CC(CC(C3)C1)C2 (stereo not given) | 9.82 | 7.05 | 6.40 | < 5.70 | 7.22 | 7.22 | 6.00 | 6.70 | 7.70 | 7.70 |  |  |  |  |  |  |
| O=C(Nc1ccc(-c2nc3cc(C(=O)NC45CC6CC(CC(C6)C4)C5)ncc3[nH]2)cc1)c1ccc(Cl)cc1 | 8.52 | 7.70 | 7.40 | < 5.70 | 7.22 | 7.70 | < 5.70 | 7.22 | 7.70 | 6.40 |  |  |  |  |  |  |
| O=C(NC12CC3CC(CC(C3)C1)C2)c1ccc2[nH]c(-c3ccc(NC(=O)C45CC6CC(CC(C6)C4)C5)cc3)nc2c1 | 8.30 | 7.40 | 6.22 | < 5.70 | 7.22 | 7.70 | < 5.70 | 7.70 | 7.22 | 7.70 |  |  |  |  |  |  |
| O=C(Nc1ccc(-c2nc3cc(NC(=O)C4CCCCC4)ccc3[nH]2)cc1)C1CCCCC1 | 8.30 | 6.77 | 6.70 | 6.00 | 6.70 | 6.70 | 6.00 | 7.70 | 7.30 | 6.80 |  |  |  |  |  |  |
| O=C(Nc1cc2nc(-c3ccc(NC(=O)C45CC6CC(CC(C6)C4)C5)cc3)[nH]c2cn1)c1ccccn1 | 8.00 | 7.12 | 6.30 | 6.00 | 7.22 | 7.22 | < 5.70 | 7.22 | 7.22 | 7.22 |  |  |  |  |  |  |
| O=C(Nc1ccc(-c2nc3cc(NC(=O)C4CCCCC4)ccc3[nH]2)cc1)c1ccc(Cl)c(Cl)c1 | 8.52 | 7.22 | 6.22 | < 5.70 | 6.70 | 7.22 | < 5.70 | 7.70 | 7.70 | 6.70 |  |  |  |  |  |  |
| O=C(Nc1ccc(-c2nc3cc(C(=O)NC45CC6CC(C4)C(=O)C(C6)C5)ncc3[nH]2)cc1)c1ccc(Cl)cc1 | 9.82 | 7.40 | 7.40 | 6.00 | 6.70 | 6.87 | < 5.70 | 7.00 | < 6.22 | 7.70 |  |  |  |  |  |  |
| O=C(NC12CC3CC(C1)C(=O)C(C3)C2)c1cc2nc(-c3ccc(NC(=O)C45CC6CC(CC(O)(C6)C4)C5)cc3)[nH]c2cn1 | 6.85 | < 5.70 | < 5.70 | < 5.70 | 6.70 | 6.70 | < 5.70 | < 6.22 | < 6.22 | 7.00 |  |  |  |  |  |  |
| O=C(NC12CC3CC(CC(C3)C1)C2)c1cc2nc(-c3ccc(NC(=O)C45CC6CC(CC(C6)C4)C5)cc3)[nH]c2cn1 | 8.00 | 7.52 | 6.85 | < 5.70 | 7.22 | 7.22 | < 5.70 | 7.70 | 7.00 | 7.40 |  |  |  |  |  |  |
| O=C(Nc1ccccn1)c1cc2nc(-c3ccc(NC(=O)C45CC6CC(CC(C6)C4)C5)cc3)[nH]c2cn1 | 6.92 | 6.22 | 5.82 | < 5.70 | 7.40 | 7.40 | < 5.70 | 7.30 | 6.22 | 6.70 |  |  |  |  |  |  |
| O=C(Nc1ccc(-c2nc3cc(NC(=O)C45CC6CC(CC(C6)C4)C5)ccc3[nH]2)cc1)C12CC3CC(CC(C3)C1)C2 | 9.00 | 7.70 | 6.40 | < 5.70 | 7.52 | 7.22 | 5.92 | 7.92 | 7.70 | 7.22 |  |  |  |  |  |  |
| O=C(Nc1ccccn1)c1ccc2[nH]c(-c3ccc(NC(=O)C45CC6CC(CC(C6)C4)C5)cc3F)nc2c1 | 8.00 | 6.82 | 6.22 | < 5.70 | 6.70 | 6.70 | < 5.70 | 7.22 | 7.22 | 6.40 |  |  |  |  |  |  |
| O=C(Nc1ccc(-c2nc3cc(NC(=O)C4CCCCC4)ncc3[nH]2)cc1)C1CCCCC1 | 8.82 | 7.70 | 7.22 | < 5.70 | 7.22 | 7.70 | < 5.70 | 7.82 | 8.22 | 7.22 |  |  |  |  |  |  |
| O=C(Nc1ccc(-c2nc3cc(NC(=O)C45CC6CC(CC(C6)C4)C5)ncc3[nH]2)cc1)C12CC3CC(C1)C(O)C(C3)C2 (stereo not given) | 9.00 | 7.22 | 6.92 | 6.00 | 6.70 | 7.22 | < 5.70 | 7.70 | 7.70 | 8.00 |  |  |  |  |  |  |
| O=C(Nc1ccccn1)c1ccc2[nH]c(-c3ccc(NC(=O)C45CC6CC(CC(C6)C4)C5)cc3)nc2c1 (stereo in doubt; 1h) |  |  |  | < 5.70 |  |  | < 5.70 | 7.70 | 7.22 |  | 8.40 | 7.52 | 7.40 | 7.22 | 7.70 | 7.70 |
| O=C1C2CC3CC1CC(C(=O)Nc1ccc(-c4nc5cc(NC(=O)C67CC8CC(CC(C8)C6)C7)ncc5[nH]4)cc1)(C3)C2 | 8.40 | 6.60 | 6.40 | < 5.70 | 6.70 | 6.70 | < 5.70 | 6.70 | < 6.22 | < 5.70 |  |  |  |  |  |  |
| O=C(Nc1ccc(-c2nc3cc(C(=O)NC45CC6CC(CC(C6)C4)C5)ccc3[nH]2)cc1)c1ccc(Cl)c(Cl)c1 | 9.00 | 7.70 | 7.70 | < 5.70 | 7.70 | 8.22 | < 5.70 | 8.10 | 8.22 | 7.70 |  |  |  |  |  |  |
| O=C1C2CC3CC1CC(C(=O)Nc1ccc(-c4nc5cc(NC(=O)C67CC8CC(C6)C(=O)C(C8)C7)ncc5[nH]4)cc1)(C3)C2 | 7.35 | < 5.70 | < 5.70 | < 5.70 | 6.70 | 6.70 | 6.00 | < 6.22 | < 6.22 | < 5.70 |  |  |  |  |  |  |
